ALR H2O2 inh: inhibitors of human ALR sulfhydryl oxidase, primary screen, biochemical, H2O2 detection, HRP-luminol luminescence, single point; FAD-linked sulfhydryl oxidase ALR (Homo sapiens), P55789; purified ALR, DTT oxidation; inhibition, % (no concentration beside the values); 290,000 tested, 3.8% active;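 active = mean replicate inhibition above about 79%, with every replicate also reaching it, limit read from the data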
Target sequence (P55789 whole entry, looked up): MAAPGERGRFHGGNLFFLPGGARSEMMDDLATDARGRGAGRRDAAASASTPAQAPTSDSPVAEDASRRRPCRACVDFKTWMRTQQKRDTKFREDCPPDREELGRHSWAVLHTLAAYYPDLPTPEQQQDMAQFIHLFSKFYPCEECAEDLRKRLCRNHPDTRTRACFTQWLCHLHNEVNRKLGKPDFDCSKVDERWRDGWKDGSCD
Glyco luc inh: increase of ERlucT glycosylation luciferase signal, primary screen, N-linked glycosylation inhibitor project, D54 ERlucT cells, luminescence, set 2 | D54 ERlucT glycosylation luciferase reporter, 24 h; percent of 100 nM tunicamycin response | reporter increase, % at 12.5 µM | 360,000 tested, 0.23% active;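 active = mean luciferase reporter signal, scaled so untreated is 0 and the glycosylation-blocking control 100, at or above a set limit in every replicate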;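 also: luciferase carries N-glycosylation sites so blocking glycosylation raises the light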
T cell HTS: modulators of CD8 T cell-vesicle binding, primary screen, mouse 2C CD8+ T cells, flow cytometry; 2C CD8+ T cell-vesicle binding; hits give low values; response (vesicle binding), % at 7 µM; 330,000 tested, 0.068% active;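 active = response, share of CD8 T cells binding vesicles, and their 90th percentile fluorescence all below set limits, cut at about 80% in these data, passing the limit was not always enough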;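 also: values below 100% mean blocked vesicle binding to the CD8+ T cells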
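Material: 2C TCR transgenic mouse naive CD8+ T cells, MACS-purified. Also added: QL9-charged Drosophila Ld/ICAM-1/B7-1 vesicles. Timing: binding 1.5 h at 37 °C. Measured by: high-throughput flow cytometry with anti-B7-1 and anti-CD8 staining. Read-out: percent CD8+ FL2 mean versus row control. Controls: Unloaded micro-vesicles (low), QL9 vesicles with 0.7% DMSO (high).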
Hits are given with their value. This is one part of a sample in which hits are shown more often than they occur.

COc1cccc(C2Nc3ccc4ccccc4c3C3=C2C(=O)CC(C)(C)C3)c1OCC(=O)O (configuration not stated) was read as ALR H2O2 inh inactive, Glyco luc inh inactive and T cell HTS inactive.
Screening Cc1ccc(NC2CCCN(C(=O)CN3C(=O)c4ccccc4C3=O)C2)cc1C (configuration not stated) returned ALR H2O2 inh 93, Glyco luc inh inactive and T cell HTS inactive.
`O=C(c1nc[nH]c1C(=O)N1CCN(c2ccccc2)CC1)N1CCN(c2ccccc2)CC1` gave ALR H2O2 inh 93, Glyco luc inh inactive and T cell HTS inactive.
For COc1cccc(N2CCN(C(=S)Nc3cc(C)cc(C)c3)CC2)c1 the results were ALR H2O2 inh inactive, Glyco luc inh inactive and T cell HTS inactive.
`COc1ccc(C2=CSC3=NCCN23)cc1` gave ALR H2O2 inh inactive, Glyco luc inh inactive and T cell HTS inactive.
C[C@@H]1CN([C@H](C)CO)C(=O)CCCn2nncc2CO[C@H]1CN(C)Cc1ccc(Cl)c(Cl)c1 was read as Glyco luc inh inactive.
Screening CCN(CC)c1ccc2c(O)cc(=O)oc2c1 returned ALR H2O2 inh inactive, Glyco luc inh inactive and T cell HTS inactive.
CNC(=O)COC(=O)c1ccc(NC(=O)CC#N)cc1 was read as ALR H2O2 inh 98, Glyco luc inh inactive and T cell HTS inactive.
N#Cc1c(N)sc(=S)c2c1CCCCC2 was read as ALR H2O2 inh inactive, Glyco luc inh inactive and T cell HTS inactive.
For CN(C)C(CNC(=O)c1cc2ccccc2oc1=O)c1ccccc1 (configuration not stated) the results were ALR H2O2 inh inactive, Glyco luc inh inactive and T cell HTS inactive.
`COc1ccc(Cl)cc1-c1n[nH]c(=S)n1C1CCCCC1` gave ALR H2O2 inh inactive, Glyco luc inh inactive and T cell HTS inactive.
Cc1ccc(CNC(=O)CCCCCNC(=O)N2CCn3c2nc2ccccc23)cc1 was read as ALR H2O2 inh inactive, Glyco luc inh inactive and T cell HTS inactive.
CN1C=CC=C/C1=C1\SC(=S)N(C2CCCCC2)C1=O was read as ALR H2O2 inh 99, Glyco luc inh inactive and T cell HTS inactive.
Cc1ccc(S(=O)(=O)N2CCCCC2)cc1NC(=O)c1nn(C)c(=O)c2ccccc12 was read as Glyco luc inh inactive.
For O=c1[nH]c(/C=C\c2ccccc2F)nc(O)c1[N+](=O)[O-] the results were ALR H2O2 inh 97, Glyco luc inh inactive and T cell HTS inactive.
`COc1ccc(-c2noc(CNC(=O)c3ccoc3C)n2)cc1` gave Glyco luc inh inactive and T cell HTS inactive.
CN(C)S(=O)(=O)c1cc(NC(=O)CN2CCN(c3ccccc3O)CC2)ccc1Cl was read as ALR H2O2 inh 98, Glyco luc inh inactive and T cell HTS inactive.
O=C(CSc1nccn1Cc1ccc(F)cc1)NC1CCCCC1 was read as Glyco luc inh inactive.
Screening O=C(/C=C/c1ccc(O)c(O)c1)OC1C(O)CC(OC(=O)/C=C/c2ccc(O)c(O)c2)(C(=O)O)CC1O (configuration not stated) returned ALR H2O2 inh 98.7, Glyco luc inh inactive and T cell HTS inactive.
`CCN(CC)c1ccc2c(C)c(CO)c(=O)oc2c1` gave ALR H2O2 inh 99, Glyco luc inh inactive and T cell HTS inactive.
C[C@H]1CN([C@@H](C)CO)C(=O)CCCn2nncc2CO[C@@H]1CN(C)S(=O)(=O)c1ccc(-c2ccccc2)cc1 was read as Glyco luc inh inactive.
Cc1ccccc1C(=O)Nc1ccc(C(=O)N/N=C/c2ccc(O)cc2)cc1 was read as ALR H2O2 inh 95, Glyco luc inh inactive and T cell HTS inactive.
Cc1nc2ccc(S(=O)(=O)NCC(=O)NC(C)c3ccccc3)cc2s1 (configuration not stated) was read as ALR H2O2 inh inactive, Glyco luc inh inactive and T cell HTS inactive.
For O=C(NCc1ccccc1F)C1CCCN(c2cnccn2)C1 (configuration not stated) the results were ALR H2O2 inh inactive, Glyco luc inh inactive and T cell HTS inactive.
For C=CCN1C(=O)CSC1=Nc1ccc(NC(C)=O)cc1 the results were ALR H2O2 inh inactive, Glyco luc inh inactive and T cell HTS inactive.
`CC(C)OC(=O)CCCNc1ccc([N+](=O)[O-])cc1[N+](=O)[O-]` gave ALR H2O2 inh inactive, Glyco luc inh inactive and T cell HTS inactive.
`COC(=O)c1ccc(NC2CC(=O)N(c3ccccc3C)C2=O)cc1` (configuration not stated) gave ALR H2O2 inh inactive, Glyco luc inh inactive and T cell HTS inactive.

Screening results as filed in PubChem.
